Measurements published in ChEMBL document CHEMBL1126909, “Synthesis and pharmacological examination of benzofuran, indan, and tetralin analogues of 3,4-(methylenedioxy)amphetamine” (J Med Chem, 1993).

Legend:
Format in all cases: functional
Rattus norvegicus [1] = species: Rattus norvegicus; assay: Tested for drug-discrimination stimulus effect in S-1c trained rats
Summary of the method: (§1)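 Male Sprague-Dawley rats (175–200 g) held at about 80% of free-feeding weight were trained on two levers to tell (S)-1c·HCl 1.75 mg/kg from saline. Test drugs were given in 0.9% saline, ip, 30 min before sessions run under extinction. A session ended at 50 presses on one lever, or was scored disrupted if not done within 5 min. %SDL counts nondisrupted rats. ED50 and 95% CI were derived by Litchfield–Wilcoxon.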

Rattus norvegicus [2] = species: Rattus norvegicus; assay: Inhibitory concentration against [3H]- 5-HT uptake in crude rat synaptosomes; settings: Brain
Summary of the method: (§2)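 Crude synaptosomes from male Sprague-Dawley rat tissue homogenised in ice-cold isotonic sucrose. Preincubated 5 min at 37 °C under aeration with pargyline (final 100 μM), then chilled. Tritiated transmitter added at 10 nM final and uptake run 5 min at 37 °C. Catecholamine buffer had 0.06 mM ascorbate. Filtered and counted by scintillation. 9–10 concentrations in triplicate, 3–4 experiments, four-parameter logistic fit for IC50 ± SEM.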

Rattus norvegicus [3] = assay: Percentage of nondisrupted animals selecting drug liver in 3 trained at 1.286 mg/kg; SDL
Summary of the method: (§3)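 Rats and training are as above: male Sprague-Dawley, food-restricted, with training doses per drug group. Test drug was given ip in saline 30 min before extinction sessions. %SDL is the share of nondisrupted rats reaching 50 presses on the drug lever. A rat not completing 50 presses in 5 min was scored as disrupted.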

Rattus norvegicus [4] = assay: Number of animals tested to that of number of animals disrupted in 3 trained at 0.429 mg/kg; Number of animals tested=12
Summary of the method: (§4)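 Drug-discrimination rats were male Sprague-Dawley, 175–200 g, kept at about 80% of free-feeding weight. They were trained against saline on (S)-1c·HCl 1.75 mg/kg, 3·HCl 1.71 mg/kg or (S)-amphetamine sulfate 1 mg/kg. Test drug was given ip in 0.9% saline at 1 mL/kg, 30 min before sessions run under extinction. A session ended at 50 presses on one lever; failing 50 presses within 5 min was scored as disrupted.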

Rattus norvegicus [5] = assay: Number of animals tested to that of number of animals disrupted in 3 trained at 0.857 mg/kg; Number of animals tested=11; summary of the method: as §4
Rattus norvegicus [6] = assay: Percentage of nondisrupted animals selecting drug liver in 3 trained at 0.643 mg/kg; SDL; summary of the method: as §3
Rattus norvegicus [7] = assay: Percentage of nondisrupted animals selecting drug liver in 3 trained at 0.215 mg/kg; SDL; summary of the method: as §3
Rattus norvegicus [8] = assay: Tested for drug-discrimination stimulus effect at 0.215 mg/kg; 0.31-0.74
Rattus norvegicus [9] = assay: Number of animals tested to that of number of animals disrupted in S-1c trained at 0.643 mg/kg; Number of animals tested=10; summary of the method: as §4
Rattus norvegicus [10] = species: Rattus norvegicus; assay: Inhibitory concentration against [3H]- NE uptake in crude rat synaptosomes; settings: Brain; summary of the method: as §2
Rattus norvegicus [11] = assay: Percentage of nondisrupted animals selecting drug liver in 3 trained at 0.857 mg/kg; SDL; summary of the method: as §3
Rattus norvegicus [12] = assay: Number of animals tested to that of number of animals disrupted in S-1c trained at 0.429 mg/kg; Number of animals tested=11; summary of the method: as §4
Rattus norvegicus [13] = assay: Number of animals tested to that of number of animals disrupted in S-1c trained at 0.215 mg/kg; Number of animals tested=10; summary of the method: as §4
Rattus norvegicus [14] = assay: Number of animals tested to that of number of animals disrupted in 3 trained at 0.643 mg/kg; Number of animals tested=12; summary of the method: as §4
Rattus norvegicus [15] = species: Rattus norvegicus; assay: Inhibitory concentration against [3H]- DA uptake, p<0.0001
Rattus norvegicus [16] = assay: Number of animals tested to that of number of animals disrupted in 3 trained at 0.108 mg/kg; Number of animals tested=8; summary of the method: as §4
Rattus norvegicus [17] = assay: Percentage of nondisrupted animals selecting drug liver in S-1c trained at 0.643 mg/kg; SDL
Rattus norvegicus [18] = assay: Number of animals tested to that of number of animals disrupted in 3 trained at 1.286 mg/kg; Number of animals tested=8; summary of the method: as §4
Rattus norvegicus [19] = assay: Percentage of nondisrupted animals selecting drug liver in S-1c trained at 0.215 mg/kg; SDL; summary of the method: as §3
Rattus norvegicus [20] = assay: Percentage of nondisrupted animals selecting drug liver in 3 trained at 0.429 mg/kg; SDL; summary of the method: as §3
Rattus norvegicus [21] = assay: Percentage of nondisrupted animals selecting drug liver in 3 trained at 0.108 mg/kg; SDL; summary of the method: as §3
Rattus norvegicus [22] = assay: Percentage of nondisrupted animals selecting drug liver in S-1c trained at 0.857 mg/kg; SDL
Rattus norvegicus [23] = assay: Number of animals tested to that of number of animals disrupted in 3 trained at 0.215 mg/kg; Number of animals tested=11; summary of the method: as §4
Rattus norvegicus [24] = assay: Number of animals tested to that of number of animals disrupted in S-1c trained at 0.857 mg/kg; Number of animals tested=10; summary of the method: as §4
Rattus norvegicus [25] = assay: Tested for drug-discrimination stimulus effect at 0.429 mg/kg; 0.24-0.57; summary of the method: as §1
Rattus norvegicus [26] = assay: Percentage of nondisrupted animals selecting drug liver in S-1c trained at 0.429 mg/kg; SDL
Rattus norvegicus [27] = assay: Number of animals tested to that of number of animals disrupted in 3 trained at 0.857 mg/kg; Number of animals tested=12; summary of the method: as §4
Rattus norvegicus [28] = assay: Number of animals tested to that of number of animals disrupted in S-1c trained at 0.857 mg/kg; Number of animals tested=11; summary of the method: as §4
Rattus norvegicus [29] = assay: Number of animals tested to that of number of animals disrupted in 3 trained at 0.214 mg/kg; Number of animals tested=12; summary of the method: as §4
Rattus norvegicus [30] = assay: Percentage of nondisrupted animals selecting drug liver in S-1c trained at 0.108 mg/kg; SDL; summary of the method: as §3
Rattus norvegicus [31] = assay: Tested for drug-discrimination stimulus effect at 0.215 mg/kg in S-1c trained animals; 0.23-0.57; summary of the method: as §1
Rattus norvegicus [32] = assay: Number of animals tested to that of number of animals disrupted in S-1c trained at 0.643 mg/kg; Number of animals tested=12
Rattus norvegicus [33] = species: Rattus norvegicus; assay: Inhibitory concentration against [3H]- DA uptake in crude rat synaptosomes; settings: Brain; summary of the method: as §2
Rattus norvegicus [34] = assay: Percentage of nondisrupted animals selecting drug liver in 3 trained at 0.214 mg/kg; SDL; summary of the method: as §3
Rattus norvegicus [35] = assay: Number of animals tested to that of number of animals disrupted in S-1c trained at 0.108 mg/kg; Number of animals tested=7; summary of the method: as §4
Rattus norvegicus [36] = assay: Number of animals tested to that of number of animals disrupted in S-1c trained at 0.429 mg/kg; Number of animals tested=10; summary of the method: as §4

`CCC(Cc1ccc2c(c1)OCO2)NC` (configuration not stated) was tested. Which ED50 (Rattus norvegicus [1]) did it give?
The ED50 was 0.79 mg/kg.

How did the IC50 (Rattus norvegicus [2]) turn out when `CC(N)Cc1ccc2c(c1)CCO2` (configuration not stated) was run?
The IC50 was 130 nM.

What about the SDL (Rattus norvegicus [3]) of the same molecule?
Its SDL is 100%.

What about the Activity (Rattus norvegicus [4]) of the same molecule?
The Activity was 6.

What about the Activity (Rattus norvegicus [5]) of the same molecule?
Its Activity is 4.

What about the SDL (Rattus norvegicus [6]) of the same molecule?
Its SDL is 75%.

What about the SDL (Rattus norvegicus [7]) of the same molecule?
The SDL was 33%.

What about the ED50 (Rattus norvegicus [8]) of the same molecule?
Its ED50 is 0.48 mg/kg.

What about the Activity (Rattus norvegicus [9]) of the same molecule?
Its Activity is 3.

What about the IC50 (Rattus norvegicus [10]) of the same molecule?
Its IC50 is 3240 nM.

What about the SDL (Rattus norvegicus [11]) of the same molecule?
The SDL was 86%.

And the Activity (Rattus norvegicus [12])?
The Activity was 5.

What about the Activity (Rattus norvegicus [13]) of the same molecule?
The Activity was 2.

And the Activity (Rattus norvegicus [14])?
The Activity was 4.

What about the IC50 (Rattus norvegicus [15]) of the same molecule?
Its IC50 is 7090 nM.

What about the Activity (Rattus norvegicus [16]) of the same molecule?
The Activity was 3.

What about the SDL (Rattus norvegicus [17]) of the same molecule?
The SDL was 71%.

And the Activity (Rattus norvegicus [18])?
Its Activity is 5.

What about the SDL (Rattus norvegicus [19]) of the same molecule?
Its SDL is 25%.

And the SDL (Rattus norvegicus [20])?
The SDL was 50%.

And the SDL (Rattus norvegicus [21])?
Its SDL is 0%.

What about the SDL (Rattus norvegicus [22]) of the same molecule?
Its SDL is 100%.

And the Activity (Rattus norvegicus [23])?
Its Activity is 8.

And the Activity (Rattus norvegicus [24])?
Its Activity is 4.

What about the ED50 (Rattus norvegicus [25]) of the same molecule?
The ED50 was 0.37 mg/kg.

What about the SDL (Rattus norvegicus [26]) of the same molecule?
Its SDL is 50%.

Which IC50 (Rattus norvegicus [2]) does the source give for `CC(N)Cc1ccc2c(c1)OCC2` (configuration not stated) here?
The IC50 was 322 nM.

What about the SDL (Rattus norvegicus [3]) of the same molecule?
The SDL was 100%.

And the Activity (Rattus norvegicus [27])?
Its Activity is 2.

What about the Activity (Rattus norvegicus [28]) of the same molecule?
The Activity was 5.

And the Activity (Rattus norvegicus [4])?
The Activity was 6.

And the Activity (Rattus norvegicus [29])?
Its Activity is 6.

And the SDL (Rattus norvegicus [6])?
The SDL was 100%.

What about the SDL (Rattus norvegicus [30]) of the same molecule?
Its SDL is 0%.

What about the ED50 (Rattus norvegicus [31]) of the same molecule?
The ED50 was 0.4 mg/kg.

And the IC50 (Rattus norvegicus [10])?
The IC50 was 980 nM.

And the SDL (Rattus norvegicus [11])?
The SDL was 90%.

And the Activity (Rattus norvegicus [32])?
The Activity was 4.

And the Activity (Rattus norvegicus [13])?
The Activity was 3.

And the Activity (Rattus norvegicus [14])?
The Activity was 5.

What about the IC50 (Rattus norvegicus [33]) of the same molecule?
The IC50 was 2000 nM.

What about the Activity (Rattus norvegicus [16]) of the same molecule?
Its Activity is 6.

And the SDL (Rattus norvegicus [17])?
The SDL was 88%.

And the Activity (Rattus norvegicus [18])?
Its Activity is 6.

And the SDL (Rattus norvegicus [34])?
The SDL was 17%.

And the SDL (Rattus norvegicus [19])?
Its SDL is 14%.

And the SDL (Rattus norvegicus [20])?
Its SDL is 83%.

What about the SDL (Rattus norvegicus [21]) of the same molecule?
Its SDL is 0%.

And the SDL (Rattus norvegicus [22])?
Its SDL is 100%.

And the Activity (Rattus norvegicus [35])?
The Activity was 2.

And the Activity (Rattus norvegicus [36])?
Its Activity is 3.

What about the SDL (Rattus norvegicus [26]) of the same molecule?
Its SDL is 57%.
